Data published in ChEMBL document CHEMBL1122396, “Antagonists of slow-reacting substance of anaphylaxis. 1. Pyrido[2,1-b]quinazolinecarboxylic acid derivatives” (J Med Chem, 1983).
Where a name gives a salt, the structure may show the parent alone.

How the values were obtained:
Cavia porcellus [1] = species: Cavia porcellus; assay: Ability to prevent constrictions induced by SRS-A (slow reacting substance of anaphylaxis) in guinea pig ileum; assay type: functional
Method in brief: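 Ileum segments (1.5 cm) from 200–250 g guinea pigs are held in Tyrode's solution with 10^-6 M atropine sulfate and 10^-6 M pyrilamine maleate, at 37 °C, aerated with 95% O2/5% CO2. SRS-A comes from egg albumin challenge of chopped lung from actively sensitized guinea pigs, dosed to give 50% of maximal isotonic contraction. Compound is added 3 min before challenge. Three concentrations (10–90% inhibition) are run in duplicate, and IC50 is taken from the log dose-response curve.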

Cavia porcellus [2] = species: Cavia porcellus; assay: Ability to prevent constrictions induced by SRS-A (slow reacting substance of anaphylaxis) in guinea pig ileum at a concentration of 1x 10E-5 M; assay type: functional

| IC50 (Cavia porcellus [1]) [nM] | SMILES | inhibition at 10 µM (Cavia porcellus [2]) [%] |
| --- | --- | --- |
| 1000 | CC(C)c1ccc2nc3ccc(C(=O)NCCN4CCC(c5ccccc5)CC4)cn3c(=O)c2c1 |  |
| 2500 | CC(C)c1ccc2nc3ccc(C(=O)NCCNc4ccccc4)cn3c(=O)c2c1 |  |
| 1000 | CC(C)c1ccc2nc3ccc(C(=O)NCCN4CCN(c5ccccc5)CC4)cn3c(=O)c2c1 |  |
| 10000 | CCC(C)c1ccc2nc3ccc(C(=O)NCCN(CC)CC)cn3c(=O)c2c1 (stereo not drawn) |  |
| 1000 | CC(C)c1ccc2nc3ccc(C(=O)NCCN(C(C)C)C(C)C)cn3c(=O)c2c1 |  |
| 10000 | CCN(CC)CCNC(=O)c1ccc2nc3ccc(C(C)(C)C)cc3c(=O)n2c1 |  |
| 35 | CCCc1c(OCC(O)COc2ccc3c(=O)cc(C(=O)O)oc3c2CCC)ccc(C(C)=O)c1O (stereo not drawn) [FPL-55712 SODIUM SALT] |  |
| 1000 | CCN(CC)CCNC(=O)c1ccc2nc3ccc(CC(C)C)cc3c(=O)n2c1 |  |
| 10000 | CC(C)c1ccc2nc3ccc(C(=O)NCCN(c4ccccc4)c4ccccc4)cn3c(=O)c2c1 |  |
| 1000 | CC(C)c1ccc2nc3ccc(C(=O)NCCN4C(C)(C)CCCC4(C)C)cn3c(=O)c2c1 |  |
| 1000 | CC(C)c1ccc2nc3ccc(C(=O)NCCN4CCC(Cc5ccccc5)CC4)cn3c(=O)c2c1 |  |
| 5000 | CCN(CC)CCNC(=O)c1ccc2nc3ccc(C(C)C)cc3c(=O)n2c1 |  |
| 1000 | CC(C)c1ccc2nc3ccc(C(=O)NCCN4CCN(C(c5ccccc5)c5ccccc5)CC4)cn3c(=O)c2c1 |  |
| 2000 | CC(C)c1ccc2nc3ccc(C(=O)NCCN(C4CCCCC4)C4CCCCC4)cn3c(=O)c2c1 |  |
| 6000 | CC(C)c1ccc2nc3ccc(C(=O)OCCN4CCCCC4)cn3c(=O)c2c1 |  |
| 4000 | CCN(CC)CCOC(=O)c1ccc2nc3ccc(C(C)C)cc3c(=O)n2c1 |  |

More lines, now with the values behind:

| SMILES | IC50 (Cavia porcellus [1]) [nM] | inhibition at 10 µM (Cavia porcellus [2]) [%] |
| --- | --- | --- |
| CC(C)c1ccc2nc3ccc(C(=O)NCCN4CCN(C)CC4)cn3c(=O)c2c1 |  | 34 |
| CCN(CC)CCOC(=O)c1ccc2nc3ccc(C)cc3c(=O)n2c1 |  | 11 |
| CCN(CC)CCOC(=O)c1ccc2nc3ccc(SC)cc3c(=O)n2c1 |  | 0 |
| CC(C)c1ccc2nc3ccc(C(=O)NCCN4CCCCC4)cn3c(=O)c2c1 |  | 15 |
| CCN(CC)CCOC(=O)c1ccc2nc3ccc(OC)cc3c(=O)n2c1 |  | 0 |
| CCN(CC)CCNC(=O)c1ccc2nc3ccc(C(C)C)cn3c(=O)c2c1 |  | 6 |
| CCN(CC)CCOC(=O)c1ccc2nc3ccc(OC(C)C)cc3c(=O)n2c1 |  | 17 |
| CCN(CC)CC(C)OC(=O)c1ccc2nc3ccc(C(C)C)cc3c(=O)n2c1 (stereo not drawn) | 10000 |  |
| CCN(CC)CCCNC(=O)c1ccc2nc3ccc(C(C)C)cc3c(=O)n2c1 |  | 37 |
| CCCCCOC(=O)c1ccc2nc3ccc(C(C)C)cc3c(=O)n2c1 |  | 10 |
| CCN(CC)CCOC(=O)c1ccc2nc3ccc(C(C)C)cn3c(=O)c2c1 |  | 5 |
| CC(C)c1ccc2nc3ccc(C(=O)NCCN(C)C)cn3c(=O)c2c1 |  | 42 |
